From PubChem BioAssay
Rows were chosen to be rich in hits. Some 5.7% of all compounds tested hit in one or more screens of this group.
T cruzi repl – blocks replication of Trypanosoma cruzi; T. cruzi beta-gal in NIH3T3, luminescence, 90 h; inhibition, % (test concentration not listed); 300,000 compounds, 1.4% hits; AID 1885;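 active = mean inhibition across valid replicates above about 55%, limit read from the data; inconclusive = mean below that limit but half or more replicates reach it; inactive = mean below it, under half of replicates reach it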;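 note: signal also drops with host cell toxicity which is not excluded here; 0% = plate median of DMSO wells and 100% = zero luminescence signal; higher percent means less beta-gal luminescence so fewer parasites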
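compound dosing = single 50 nL compound addition per well in DMSO | material = NIH/3T3 host cells with β-galactosidase reporter T. cruzi | input = 5,000 host fibroblasts per well | timing = ≥90 h infection period, 3 h prior cell attachment | read-out basis = percent inhibition of parasite-derived β-gal signal | detection = GalScreen β-gal luminescence, detergent lysis, 60 min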
CSC inhib – blocks cancer stem cells. 300,000 compounds, 1.1% hits. inhibition, % at 7.5 µM. cancer stem cell-like cells viability, luminescence; in the data active = inhibition above about 75%; inconclusive = no clear call, values can overlap the other calls; tested in HMLE shEcad cells
Calb FLC – affects C. albicans growth with fluconazole | C. albicans CaCi-2 + fluconazole, Alamar Blue growth, 48 h | growth inhibition, % (test concentration not listed) | 300,000 compounds, 0.57% hits | AID 1979;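 active = growth inhibition above about 58% in most replicates, limit read from the data, passing the limit was not always enough; inconclusive = exactly half the replicates above a set limit; inactive = most replicates below a set limit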;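 note: all wells also contain fluconazole at 8 µg/ml as a sub-toxic cotreatment; 0% = median of DMSO wells and 100% = median of geldanamycin control wells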
Beta cell apopt – beta cell apoptosis inhibition. INS-1E cytokine-induced death, ATP luminescence, 48 h; percent of positive-control rescue, neutral wells zero. protection from apoptosis, % (test concentration not listed). AID 435005. 300,000 compounds, 0.8% hits;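 active = Every replicate reaches about 75%, or at least half do and their mean reaches it too, limit read from the data; inconclusive = At least half of replicates reach the limit but their mean does not; inactive = Under half of replicates reach the limit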;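 note: 0% = cytokine-treated negative control wells and 100% = positive control rescue; higher means more ATP so stronger rescue from cytokine killing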
SKKanGAS inh – SKKanGAS growth inhibition; S. pyogenes SKKanGAS, kanamycin growth, BacTiter-Glo, 6 h; inhibition, % at 7.5 µM; 300,000 compounds, 1.3% hits; AID 1662;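 active = mean replicate score, as percent of positive control median, at least 50; inconclusive = mean below 50 but one replicate at or above 50; inactive = mean and every replicate below 50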;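 note: strain carries kanamycin resistance gene driven by streptokinase promoter and grows in 40 µg/ml kanamycin; loss of luminescence reflects streptokinase promoter inhibition or plain growth inhibition; 0% = median of DMSO wells and 100% = positive control at its reference dose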
Mdm2 MdmX PPI – inhibitors of human Mdm2/MdmX interaction; O15151+Q00987; SaOS-2 split-luciferase Mdm2/MdmX complementation, luminescence; inhibition, % at 8 µM; 330,000 compounds, 3% hits; AID 485346;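 active = inhibition of at least 50% at 8 µM in the primary screen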
Target sequence (O15151 whole entry, looked up): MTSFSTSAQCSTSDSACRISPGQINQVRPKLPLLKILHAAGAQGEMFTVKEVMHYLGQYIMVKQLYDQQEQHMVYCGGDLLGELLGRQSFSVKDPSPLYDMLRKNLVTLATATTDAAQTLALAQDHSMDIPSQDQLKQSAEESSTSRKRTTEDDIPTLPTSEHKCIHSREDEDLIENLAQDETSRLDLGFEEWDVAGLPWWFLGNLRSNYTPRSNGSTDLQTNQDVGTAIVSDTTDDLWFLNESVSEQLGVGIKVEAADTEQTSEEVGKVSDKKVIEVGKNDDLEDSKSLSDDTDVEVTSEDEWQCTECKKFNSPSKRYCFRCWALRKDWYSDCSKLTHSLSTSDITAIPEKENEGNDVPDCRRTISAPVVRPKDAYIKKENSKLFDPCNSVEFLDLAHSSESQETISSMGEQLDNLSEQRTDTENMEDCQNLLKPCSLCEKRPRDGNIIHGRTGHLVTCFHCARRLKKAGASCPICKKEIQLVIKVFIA
Target sequence (Q00987 whole entry, looked up): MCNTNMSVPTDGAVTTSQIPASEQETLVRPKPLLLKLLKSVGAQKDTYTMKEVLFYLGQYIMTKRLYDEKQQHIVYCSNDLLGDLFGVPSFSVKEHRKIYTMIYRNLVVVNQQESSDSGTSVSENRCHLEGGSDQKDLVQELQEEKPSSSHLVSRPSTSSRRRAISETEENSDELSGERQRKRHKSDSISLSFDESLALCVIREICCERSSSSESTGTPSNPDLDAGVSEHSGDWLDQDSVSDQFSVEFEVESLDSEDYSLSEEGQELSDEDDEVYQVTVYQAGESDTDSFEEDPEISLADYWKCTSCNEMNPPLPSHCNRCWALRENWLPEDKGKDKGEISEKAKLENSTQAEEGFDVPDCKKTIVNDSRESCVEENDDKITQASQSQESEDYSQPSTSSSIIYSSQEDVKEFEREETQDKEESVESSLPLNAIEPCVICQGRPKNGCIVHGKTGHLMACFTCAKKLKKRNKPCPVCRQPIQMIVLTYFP
Mdm2 MdmX conf – human Mdm2/MdmX binding inhibition, confirmed; shares compounds with Mdm2 MdmX PPI; luminescent assay; 10,000 compounds, 55% hits; inhibition, % at 8 µM; in the data active = inhibition above about 40%
Full FLuc ctr – full-length luciferase inhibition in Mdm2/MdmX counter-screen; shares compounds with Mdm2 MdmX PPI; SaOS-2 full-length luciferase counterscreen, luminescence; inhibition, % at 8 µM; 6,200 compounds, 77% hits;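 active = mean inhibition at 8 µM reaching about 37%, which flags the compound as non-specific, limit read from the data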;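 note: p53-null SaOS-2 cells with luciferase driven by a doxycycline-inducible promoter; compound on cells about two nights before reading with doxycycline added after day one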
* hit, by the source's call; ? = inconclusive; . = no result shown.

SMILES | T cruzi repl | CSC inhib | Calb FLC | Beta cell apopt | SKKanGAS inh | Mdm2 MdmX PPI | Mdm2 MdmX conf | Full FLuc ctr
c1ccc(C[n+]2ccccc2)cc1 | -11 | -3 | 9 | 5 | 2 | 14 | . | .
CCC1=Nc2cc(C(=O)N3CCC4(CC3)OCCO4)ccc2Sc2ccc(Br)cc21 | -5 | 13 | 18 | -2 | -15 | 4 | . | .
COc1cc2c(cc1OC)-c1c3c(cc4c1[C@@H](C2)N(C)CC4)OCO3 | 29 | . | -14 | 61 | 4 | 54* | 48* | 40*
CC(C)Sc1nnc(OC(=O)N(C)C)n1-c1ccccc1 | 17 | 0 | -6 | -4 | -4 | 6 | . | .
Fc1ccc(C[n+]2c(-c3ccccc3)cc(-c3ccccc3)cc2-c2ccccc2)cc1 | 55* | 37 | 64 | 128* | 7 | 89* | 69* | 38*
Cc1cnc(NC(=O)CN2CCCCC2)s1 | 3 | -3 | 3 | -3 | 4 | -30 | . | .
CC1=NCCc2c1[nH]c1cc(O)ccc21 | . | -11 | . | 7 | . | 3 | . | .
CCN1/C(=C\C=C\C2=[N+](CC)c3ccccc3C2(C)C)C(C)(C)c2ccccc21 | 55* | 93* | -6 | 119* | 58* | 97* | 96* | 7
Cc1nn(Cc2ccccc2Cl)c(Cl)c1C(=O)O | -5 | 0 | -1 | -3 | 5 | -23 | . | .
COC(=O)C(C)Oc1cc(C)cc2oc(=O)c3c(c12)CCC3 (stereo unspecified) | 4 | -19 | -5 | 0 | 1 | 52* | 27 | .
COC(=O)C1=C(c2ccc(OC)c(OC)c2)C[C@@H]2CC[C@H]1N2C(=O)NCC1CC1 | . | -23 | . | 1 | . | 12 | . | .
C[C@@H]1O[C@@H](O[C@H]2C[C@@H](O)[C@]3(CO)[C@H]4[C@H](O)C[C@]5(C)[C@@H](C6COC(=O)C6)CC[C@]5(O)[C@@H]4CC[C@]3(O)C2)[C@H](O)[C@H](O)[C@H]1O (stereo partly specified) | 0 | 82* | . | -3 | 1 | 58* | 67* | 27
CCCCCc1cc(O)c2c3c(c(=O)oc2c1)CN(C)CC3 | 3 | 84* | -7 | 10 | 8 | 27 | . | .
COC(=O)C1=C(c2ccc(Cl)c(C(F)(F)F)c2)C[C@@H]2CC[C@H]1N2C(=O)NCCOc1ccccc1Cl | . | 46 | . | 2 | . | 27 | . | .
Cc1ccc(/C=C2\C(=O)NC(=S)N(c3ccc(F)cc3)C2=O)s1 | -25 | 28 | 5 | -11 | 14 | 80* | 4 | .
CCCCCCC(=O)N/N=C/c1c(O)n(CCc2ccccc2)c(=O)[nH]c1=O | . | 10 | -27 | 18 | 86* | 59* | 36 | .
CCOC(=O)c1c(C)n(Cc2ccccc2)c2ccc(OCC(O)Cn3nc(C)nc3C)cc12 (stereo unspecified) | 0 | -9 | 8 | . | 1 | -2 | . | .
O=C1CN=C(c2ccccc2Cl)c2cc(Br)ccc2N1 | 2 | -5 | -5 | . | -1 | -9 | . | .
CCC1C=CC=CC[C@H](C)[C@@H](O)[C@](C)(O)C(=O)[C@@H](C)[C@H](O)[C@@H](C)C(=O)[C@H](C)[C@@H](O)[C@H](C)C=CC(=O)OC2[C@@H](C)C(CC1)OC1(CC[C@@H](C)C(C[C@H](C)O)O1)[C@@H]2C (stereo partly specified) | . | 99* | . | 104* | . | 100* | 56* | 50*
COc1cc2c(cc1O)C[C@H]1NCCc3cc4c(c-2c31)OCO4 | 21 | 65 | -36 | 29 | 1 | 61* | 39 | 41*
COC(=O)C1=Nc2ccccc2/C1=C\c1c(O)n(-c2ccc(Br)cc2)c(=O)[nH]c1=O | . | 9 | . | -3 | . | . | . | .
O=C(C[N+]12CCC(CC1)C(C(O)(c1ccccc1)c1ccccc1)C2)c1ccc(Br)cc1 (stereo unspecified) | 5 | -12 | 95* | 4 | 16 | 7 | . | .
CC[C@@]1(O)C(=O)OCc2c1cc1n(c2=O)Cc2cc3ccccc3nc2-1 | 56* | 60 | . | 103* | -3 | . | . | .
CC(C)CC(C)N (stereo unspecified) | . | -15 | . | -2 | . | 20 | . | .
C=C1[C@H]2C[C@H]3[C@H]4N5C[C@]6(C)CCC[C@]47[C@H]([C@H]2O)[C@]3(C[C@]5(O)[C@H]67)[C@@H]1O | -6 | -9 | -1 | 0 | 4 | 11 | . | .
SMILES | T cruzi repl | CSC inhib | Calb FLC | Beta cell apopt | SKKanGAS inh | Mdm2 MdmX PPI | Mdm2 MdmX conf | Full FLuc ctr
C[C@H]1CCCC(=O)CCC/C=C/c2cc(O)cc(O)c2C(=O)O1 | 5 | 12 | . | -10 | -6 | 22 | . | .
COc1cc2c(cc1OC)-c1c(OC)c(OC)cc3c1C(C2)N(C)CC3 (stereo unspecified) | 34 | 26 | 4 | . | 0 | 44 | . | .
CCC1(OC(=O)CN)C(=O)OCc2c1cc1n(c2=O)Cc2cc3ccccc3nc2-1 (stereo unspecified) | 61* | 55 | 12 | 92* | 3 | . | . | .
CCOC(=O)C(C)Oc1cc(C)cc2oc(=O)c3c(c12)CCCC3 (stereo unspecified) | 27 | . | 1 | . | 4 | 31 | . | .
O=[N+]([O-])c1ccc(NC2CCN(Cc3ccccc3)CC2)c2ccncc12 | 60* | 0 | 36 | -2 | -4 | 64* | 36 | .
CCn1c(O)c(N=Nc2ccc(S(=O)(=O)N3CCOCC3)cc2)c(=O)n(CC)c1=S | -28 | 15 | -5 | -8 | 12 | 58* | 21 | .
c1ccc(C2(N3CCCCC3)CCCCC2)cc1 | . | . | . | . | . | 10 | . | .
CCn1nc(/C=C/c2ccccc2)nc2c(=O)n(C)c(=O)nc1-2 | 60* | . | 101* | . | 5 | 97* | 85* | 25
COC12C(COC(N)=O)C3=C(C(=O)C(C)=C(N)C3=O)N1CC1C2N1C (stereo unspecified) | 58* | -3 | 46 | -3 | 111* | 74* | 39 | .
CC(C)(C)c1nc(N2CCN(C(=O)c3ccco3)CC2)c2nnn(Cc3ccccc3Cl)c2n1 | . | 119* | -23 | 21 | 40 | 57* | 9 | .
